Assay results as given in ChEMBL document CHEMBL4014289, “Synthesis and evaluation of a ligand targeting the μ and δ opioid receptors for drug delivery to lung cancer” (Bioorg Med Chem Lett, 2017).
The source made the active and inactive calls. The rule behind the calls is not given here.

Legend:
[1] = tested on: Kidney; test: Drug uptake in Nu/Nu mouse kidney xenografted with HEK cells expressing delta opioid receptor (unknown origin); format: ADME, tissue-based
How it was run: (§1)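 Mice carrying HEK xenografts transfected with μ (HEK-mu) or δ (HEK-delta) opioid receptor. […] Mice were sacrificed at 4 h, and organs and tissues were collected and weighed. Radioactivity was counted against a standard tube and expressed as %ID/gram.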

[2] = tested on: Heart; test: Drug uptake in Nu/Nu mouse heart xenografted with HEK cells expressing delta opioid receptor (unknown origin); format: ADME, tissue-based; how it was run: as §1
[3] = tested on: Liver; test: Drug uptake in Nu/Nu mouse liver xenografted with HEK cells expressing delta opioid receptor (unknown origin); format: ADME, tissue-based; how it was run: as §1
[4] = tested on: Spleen; test: Drug uptake in Nu/Nu mouse spleen xenografted with HEK cells expressing delta opioid receptor (unknown origin); format: ADME, tissue-based; how it was run: as §1
[5] = tested on: Intestine; test: Drug uptake in Nu/Nu mouse intestine xenografted with HEK cells expressing delta opioid receptor (unknown origin); format: ADME, tissue-based; how it was run: as §1
[6] = Drug uptake in Nu/Nu mouse skin xenografted with HEK cells expressing delta opioid receptor (unknown origin); format: ADME, Zone of skin; how it was run: as §1
[7] = Drug uptake in Nu/Nu mouse tumor xenografted with HEK cells expressing delta opioid receptor (unknown origin); format: ADME, Neoplasm; how it was run: as §1
[8] = target: Delta-type opioid receptor (Homo sapiens) (UniProt P41143); test: Binding affinity to delta opioid receptor (unknown origin) expressed in HEK cells at 10 nM by confocal microscopic method; format: cell-based
Sequence of Delta-type opioid receptor (Homo sapiens) (P41143 whole entry): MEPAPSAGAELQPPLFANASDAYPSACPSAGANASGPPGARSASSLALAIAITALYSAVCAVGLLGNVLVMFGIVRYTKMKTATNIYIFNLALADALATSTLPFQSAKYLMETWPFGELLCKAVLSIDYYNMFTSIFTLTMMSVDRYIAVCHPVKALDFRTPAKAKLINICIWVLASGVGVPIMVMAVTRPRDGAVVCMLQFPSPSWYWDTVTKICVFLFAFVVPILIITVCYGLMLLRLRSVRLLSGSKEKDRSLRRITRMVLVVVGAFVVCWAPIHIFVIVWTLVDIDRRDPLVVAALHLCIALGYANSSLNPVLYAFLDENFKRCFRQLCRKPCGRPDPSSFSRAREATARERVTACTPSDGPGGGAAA
How it was run: (§2)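 HEK cells transfected to overexpress the δ-opioid receptor were incubated with a rhodamine-labelled naltrexone-derived conjugate for 1 h. They were given the conjugate alone or with a 100-fold higher concentration of naltrindole as competitor. Uptake and internalisation were imaged by confocal microscopy.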

[9] = target: Delta-type opioid receptor (Homo sapiens) (UniProt P41143); test: Binding affinity to delta opioid receptor (unknown origin) expressed in HEK cells at 10 nM in presence of DOR antagonist […] after 1 hr by confocal microscopic method; format: cell-based; how it was run: as §2
[10] = Drug uptake in Nu/Nu mouse skin xenografted with HEK cells expressing mu opioid receptor (unknown origin); format: ADME, Zone of skin; how it was run: as §1
[11] = Drug uptake in Nu/Nu mouse tumor xenografted with HEK cells expressing mu opioid receptor (unknown origin); format: ADME, Neoplasm; how it was run: as §1
[12] = tested on: Intestine; test: Drug uptake in Nu/Nu mouse intestine xenografted with HEK cells expressing mu opioid receptor (unknown origin); format: ADME, tissue-based; how it was run: as §1
[13] = tested on: Kidney; test: Drug uptake in Nu/Nu mouse kidney xenografted with HEK cells expressing mu opioid receptor (unknown origin); format: ADME, tissue-based; how it was run: as §1
[14] = Displacement of [3H]DADLE from delta opioid receptor in guinea pig brain membrane; format: cell membranes, Cavia porcellus
[15] = Antitumor activity against human SQC cells xenografted in nude mouse model assessed as tumor growth inhibition at 0.1 mg/kg administered daily relative to control; format: functional; conditions: read-out: TGI
[16] = target: Mu-type opioid receptor (Homo sapiens) (UniProt P35372); test: Binding affinity to mu opioid receptor (unknown origin) expressed in HEK cells at 25 nM by confocal microscopic method; format: cell-based
Sequence of Mu-type opioid receptor (Homo sapiens) (P35372 whole entry): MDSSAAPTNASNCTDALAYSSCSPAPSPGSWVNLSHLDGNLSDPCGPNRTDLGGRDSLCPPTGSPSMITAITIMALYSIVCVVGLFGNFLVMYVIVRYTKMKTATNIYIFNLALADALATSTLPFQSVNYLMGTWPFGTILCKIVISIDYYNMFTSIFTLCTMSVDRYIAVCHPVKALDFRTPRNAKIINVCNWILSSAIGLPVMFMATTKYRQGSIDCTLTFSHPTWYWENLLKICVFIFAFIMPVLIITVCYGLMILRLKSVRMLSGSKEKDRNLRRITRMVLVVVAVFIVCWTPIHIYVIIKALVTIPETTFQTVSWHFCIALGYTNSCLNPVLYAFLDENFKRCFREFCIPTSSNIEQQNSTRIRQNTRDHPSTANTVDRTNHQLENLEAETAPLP
How it was run: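 HEK cells transfected to overexpress the μ-opioid receptor were treated with 25 nM rhodamine-labelled naltrexone-derived conjugate for 1 h. […] Cell-associated fluorescence and internalisation were imaged by confocal microscopy.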

SMILES: NC(CNC(=O)CCOCCOCCOCCOCCNC(=O)CCC(=O)NCCCCCn1cc(-c2ccc(C(=O)N[C@@H]3CC[C@@]4(O)[C@H]5Cc6ccc(O)c7c6[C@@]4(CCN5CC4CC4)[C@H]3O7)cn2)nn1)C(=O)NCC(N)C(=O)NC(CC(=O)O)C(=O)NC(CS)C(=O)O (stereo partly specified)
- Drug uptake [1]: Active
- Drug uptake [2]: Active
- Drug uptake [3]: Active
- Drug uptake [4]: Active
- Drug uptake [5]: Active
- Drug uptake [6]: Active
- Drug uptake [7]: Active

SMILES: CCN(CC)c1ccc2c(-c3ccc(NC(=S)NCCCCCn4cc(-c5ccc(C(=O)N[C@@H]6CC[C@@]7(O)[C@H]8Cc9ccc(O)c%10c9[C@@]7(CCN8CC7CC7)[C@H]6O%10)cn5)nn4)cc3C(=O)O)c3ccc(=[N+](CC)CC)cc-3oc2c1
- Activity [8]: Active
- Activity [9]: Active

SMILES: NC(CNC(=O)CCOCCOCCOCCOCCNC(=O)CCC(=O)NCC(=O)NCC(=O)N[C@@H]1CC[C@@]2(O)[C@H]3Cc4ccc(O)c5c4[C@@]2(CCN3CC2CC2)[C@H]1O5)C(=O)NC(CC(=O)O)C(=O)NC(CS)C(=O)O (stereo partly specified)
- Drug uptake [10]: Active
- Drug uptake [11]: Active
- Drug uptake [12]: Active
- Drug uptake [13]: Active

SMILES: O=C1CC[C@@]2(O)[C@H]3Cc4ccc(O)c5c4[C@@]2(CCN3CC2CC2)[C@H]1O5 [NALTREXONE]
- Ki [14]: 10.5 nM
- inhibition in vivo at 0.1 mg/kg [15]: 84%

SMILES: CCN(CC)c1ccc2c(-c3ccc(NC(=S)NCC(=O)NCC(=O)N[C@@H]4CC[C@@]5(O)[C@H]6Cc7ccc(O)c8c7[C@@]5(CCN6CC5CC5)[C@H]4O8)cc3C(=O)O)c3ccc(=[N+](CC)CC)cc-3oc2c1
- Activity [16]: Active
